Assay results reported in ChEMBL document CHEMBL1128429, “Synthesis and structure-activity relationships of 6-heterocyclic-substituted purines as inactivation modifiers of cardiac sodium channels” (J Med Chem, 1995).

How the values were obtained:
[1] = system: Sodium channel protein type 5 subunit alpha (Cavia porcellus); test: Inactivation process of guinea pig cardiac Na channels expressed in xenopus oocytes was determined by measuring increase in current integral in presence of compound versus control at 10 uM; settings: oocyte
Oryctolagus cuniculus [2] = organism: Oryctolagus cuniculus; test: Antiarrhythmic activity was determined by measuring the concentration that produced a 20 ms increase in ERP; type: functional, Heart
How it was run: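 Langendorff-perfused rabbit heart, equilibrated 45 min before control. ERP measured after 15 min exposure to each of five cumulative concentrations: single premature stimulus scanning diastole at twice threshold. Concentration giving a 20 ms ERP increase taken from the concentration–response curve; repeated-measures ANOVA, mean change ± SEM.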

Oryctolagus cuniculus [3] = organism: Oryctolagus cuniculus; test: Concentration which increased contractility by 20% in rabbit; type: functional
How it was run: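 Langendorff-perfused rabbit heart, 45 min equilibration, then five cumulative concentrations with 15 min exposure each. Contractility read as dP/dt; the nanomolar concentration raising it by 20% was derived from the concentration–response curve. Repeated-measures ANOVA, mean change from control ± SEM.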

[4] = Inactivation processes of human heart Na channel expressed in Xenopus oocytes as increase in current at 10 uM; type: functional, Oocyte
How it was run: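 Oocytes injected with cRNA transcribed from human cardiac Na channel (HH1) cDNA. Two-microelectrode voltage clamp at 21–23 °C, perfusion buffer with Na raised to 140 mM. Current integrated at −20 mV after the capacity transient settled. Single 10 μM exposure per oocyte; percent change in integral versus control, ± SEM.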

[5] = Effective concentration against Xenopus oocytes expressing human heart Na channel; type: functional, cell-based; settings: oocyte
How it was run: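 HH1 human cardiac Na channel cRNA in oocytes; perfusate Na 140 mM, 21–23 °C, integral taken at −20 mV. At least three concentrations, n ≥ 3 each, single concentration per oocyte. Pooled data gave the EC50 (nM producing 50% integral increase) by linear regression over the lower, non-blocking range.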

[6] = Effective concentration against Xenopus oocytes expressing guinea pig heart Na channel; type: functional, cell-based, Cavia porcellus; settings: oocyte
How it was run: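 Guinea pig heart RNA in Xenopus oocytes, voltage clamp at 21–23 °C, integral taken at −10 mV. Three or more concentrations, n ≥ 3 each, one per oocyte. Pooled percent-change data plotted semilogarithmically; EC50 (nM giving 50% integral increase) obtained by linear regression over the range lacking significant current block.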

Row | SMILES | Change [1] [%] | Change [4] [%] | also measured
1 | OC(CN1CCC(=C(c2ccccc2)c2ccccc2)CC1)Cn1cnc2c(-n3cccc3)ncnc21 (stereo not drawn) | 94 | – | –
2 | Cc1cc2c(n1-c1ncnc3c1ncn3CC(O)CN1CCN(C(c3ccccc3)c3ccccc3)CC1)CCCC2 (stereo not drawn) | 8 | – | –
3 | O[C@@H](CN1CCN(C(c2ccccc2)c2ccccc2)CC1)Cn1cnc2c(-n3cncn3)ncnc21 | – | 393 | EC20 (Oryctolagus cuniculus [2]): 35 nM; dP/dt (Oryctolagus cuniculus [3]): 43 nM; EC50 [5]: 920 nM
4 | O[C@@H](CN1CCN(C(c2ccccc2)c2ccccc2)CC1)Cn1cnc2c(-n3cccc3)nc(C(F)(F)F)nc21 | -13 | – | –
5 | OC(CN1CCCN(C(c2ccccc2)c2ccccc2)CC1)Cn1cnc2c(-n3cccc3)ncnc21 (stereo not drawn) | 38 | – | –
6 | Nc1ncnc2c1ncn2C[C@H](O)CN1CCN(C(c2ccccc2)c2ccccc2)CC1 | -43 | – | EC20 (Oryctolagus cuniculus [2]): 5240 nM; dP/dt (Oryctolagus cuniculus [3]): 1140 nM
7 | OC(CN1CCN(C(c2ccccc2)c2ccccc2)CC1)Cn1cnc2c(NCc3ccccc3)ncnc21 (stereo not drawn) | -77 | – | –
8 | OC(CN1CCN(C(c2ccccc2)c2ccccc2)CC1)Cn1cnc2ccccc21 (stereo not drawn) | 42 | – | –
9 | CN1CCN(CC(O)Cn2cnc3c(-n4cccc4)ncnc32)CC1 (stereo not drawn) | -35 | – | –
10 | Cc1ncnc2c1ncn2C[C@@H](O)CN1CCN(C(c2ccccc2)c2ccccc2)CC1 | – | 105 | EC50 [5]: 3990 nM
11 | O/N=C(/CN1CCN(C(c2ccccc2)c2ccccc2)CC1)Cn1cnc2c(-n3cccc3)ncnc21 | -6 | – | –
12 | O[C@@H](CN1CCN(C(c2ccccc2)c2ccccc2)CC1)Cn1cnc(-n2cccn2)c2ncnc1-2 | – | 369 | EC20 (Oryctolagus cuniculus [2]): 74 nM; dP/dt (Oryctolagus cuniculus [3]): 148 nM; EC50 [5]: 900 nM
13 | O=Cc1cccn1-c1ncnc2c1ncn2C[C@@H](O)CN1CCN(C(c2ccccc2)c2ccccc2)CC1 | – | 904 | EC20 (Oryctolagus cuniculus [2]): 17 nM; dP/dt (Oryctolagus cuniculus [3]): 17 nM; EC50 [5]: 78 nM
14 | O[C@@H](CN1CCN(C(c2ccccc2)c2ccccc2)CC1)Cn1cnc(-c2ccncc2)c2ncnc1-2 | – | 265 | EC50 [5]: 2100 nM
15 | OC(CN1CCN(C(c2ccccc2)c2ccncc2)CC1)Cn1cnc2c(-n3cccc3)ncnc21 (stereo not drawn) | 326 | – | –
16 | O[C@@H](CN1CCN(C(c2ccccc2)c2ccccc2)CC1)Cn1cnc2c(-n3cccc3)ncnc21 | 390 | – | EC50 [6]: 245 nM
17 | OC(CN1CCN(C2c3ccccc3-c3ccccc32)CC1)Cn1cnc2c(-n3cccc3)ncnc21 (stereo not drawn) | -19 | – | –
18 | OC(CN1CCN(C(c2ccccc2)c2ccccc2)CC1)Cn1cnc2c(C#Cc3ccccc3)ncnc21 (stereo not drawn) | 9 | – | –
19 | OC(CN1CCN(C(c2ccccc2)c2ccccc2)CC1)Cn1cnc2c(Cc3ccccc3)ncnc21 (stereo not drawn) | -100 | – | –
20 | Cc1nccn1-c1ncnc2c1ncn2C[C@@H](O)CN1CCN(C(c2ccccc2)c2ccccc2)CC1 | – | 1449 | EC50 [5]: 2700 nM
21 | O=C(C(c1ccccc1)c1ccccc1)N1CCN(CC(O)Cn2cnc3c(-n4cccc4)ncnc32)CC1 (stereo not drawn) | 6 | – | –
22 | c1ccc2c(c1)CCc1ccccc1C2N1CCN(CCCn2cnc3c(-n4cccc4)ncnc32)CC1 | 120 | – | –
23 | O[C@@H](CN1CCN(C(c2ccccc2)c2ccccc2)CC1)Cn1cnc(-c2cccs2)c2ncnc1-2 | – | 437 | EC50 [5]: 433 nM
24 | Nc1nc(-c2ccncc2)nc2c1ncn2CC(O)CN1CCN(C(c2ccccc2)c2ccccc2)CC1 (stereo not drawn) | -2 | – | –
25 | OC(CN1CCN(CC(c2ccccc2)c2ccccc2)CC1)Cn1cnc2c(-n3cccc3)ncnc21 (stereo not drawn) | -47 | – | –
26 | C[C@](O)(CN1CCN(C(c2ccccc2)c2ccccc2)CC1)Cn1cnc2c(-n3cccc3)ncnc21 | 34 | – | –
27 | OC(CN1CCN(C(c2ccccc2)c2ccccc2)CC1)Cn1cnc2cncnc21 (stereo not drawn) | 288 | – | EC20 (Oryctolagus cuniculus [2]): 95 nM; dP/dt (Oryctolagus cuniculus [3]): 110 nM; EC50 [6]: 796 nM
28 | OC(CN1CCN(C(c2ccccc2)c2ccccc2)CC1)Cn1ccc2ccccc21 (stereo not drawn) | 36 | – | –

Row | SMILES | Change [1] [%] | Change [4] [%] | also measured
29 | Cc1nccn1-c1ncnc2c1ncn2CC(O)CN1CCN(C(c2ccccc2)c2ccccc2)CC1 (stereo not drawn) | – | 158 | EC20 (Oryctolagus cuniculus [2]): 90 nM; dP/dt (Oryctolagus cuniculus [3]): 60 nM; EC50 [5]: 1260 nM
30 | OC(CN1CCN(C(c2ccccc2)c2ccccc2)CC1)Cn1ccc2cccnc21 (stereo not drawn) | -71 | – | –
31 | OC(CN1CCN(C(c2ccccc2)c2ccccc2)CC1)Cn1cnc2c(-c3ccccc3)ncnc21 (stereo not drawn) | 151 | – | EC50 [6]: 1260 nM
32 | O[C@@H](CN1CCN(C(c2ccccc2)c2ccccc2)CC1)Cn1cnc2c(-n3ccnc3)ncnc21 | – | 459 | EC20 (Oryctolagus cuniculus [2]): 30 nM; EC50 [5]: 1250 nM
33 | NC(CN1CCN(C(c2ccccc2)c2ccccc2)CC1)Cn1cnc2c(-n3cccc3)ncnc21 (stereo not drawn) | 451 | – | –
34 | O[C@@H](CN1CCN(C(c2ccccc2)c2ccccc2)CC1)Cn1cnc2c(-c3ncon3)ncnc21 | – | 138 | –
35 | OC(CN1CCC(C(O)(c2ccccc2)c2ccccc2)CC1)Cn1cnc2c(-n3cccc3)ncnc21 (stereo not drawn) | -10 | – | –
36 | O=C(CN1CCN(C(c2ccccc2)c2ccccc2)CC1)Cn1cnc2c(-n3cccc3)ncnc21 | 9 | – | –
37 | OC(CN1CCN(C(c2ccccc2)c2ccccc2)CC1)Cn1cnc2c(Cl)ncnc21 (stereo not drawn) | – | 176 | EC50 [5]: 1950 nM
38 | O[C@@H](CN1CCN(C(c2ccccc2)c2ccccc2)CC1)Cn1cnc(-c2ncon2)c2ncnc1-2 | – | -6 | –
39 | O=Cc1ccn(-c2ncnc3c2ncn3C[C@@H](O)CN2CCN(C(c3ccccc3)c3ccccc3)CC2)c1 | – | 63 | EC50 [5]: 7260 nM
40 | OC(CN1CCC(C(c2ccccc2)c2ccccc2)CC1)Cn1cnc2c(-n3cccc3)ncnc21 (stereo not drawn) | 108 | – | –
41 | OC(CN1CCN(C(c2ccc(F)cc2)c2ccc(F)cc2)CC1)Cn1cnc2c(-n3cccc3)ncnc21 (stereo not drawn) | 521 | – | –
42 | N#Cc1cccn1-c1ncnc2c1ncn2C[C@@H](O)CN1CCN(C(c2ccccc2)c2ccccc2)CC1 | – | 456 | EC20 (Oryctolagus cuniculus [2]): 57 nM; dP/dt (Oryctolagus cuniculus [3]): 22 nM; EC50 [5]: 447 nM
43 | Cc1ccc(C)n1-c1ncnc2c1ncn2CC(O)CN1CCN(C(c2ccccc2)c2ccccc2)CC1 (stereo not drawn) | -47 | – | –
44 | O[C@@H](CN1CCN(C(c2ccccc2)c2ccccc2)CC1)Cn1cnc2c(-c3cccs3)ncnc21 | – | 116 | EC50 [5]: 1030 nM
45 | CC(c1ccccc1)N1CCN(CC(O)Cn2cnc3c(-n4cccc4)ncnc32)CC1 (stereo not drawn) | -32 | – | –
46 | Cc1ccccc1C(c1ccccc1)N1CCN(CC(O)Cn2cnc3c(-n4cccc4)ncnc32)CC1 (stereo not drawn) | 209 | – | –
47 | OC(CN1CCN(C(c2ccccc2)c2ccccc2)CC1)Cn1cnc2c(-n3cccc3)ncnc21 (stereo not drawn) | 542 | – | EC50 [6]: 580 nM
48 | CC1CN(CC(O)Cn2cnc3c(-n4cccc4)ncnc32)CCN1C(c1ccccc1)c1ccccc1 (stereo not drawn) | 839 | – | –
49 | O[C@@H](CN1CCN(C(c2ccccc2)c2ccccc2)CC1)Cn1cnc2c(-c3ccncc3)ncnc21 | – | 99 | EC50 [5]: 2800 nM
50 | OC(CN1CCN(C(c2ccccc2)c2ccccc2)CC1)Cn1cnc2cccnc21 (stereo not drawn) | 154 | – | –
51 | Nc1ncnc2c1ncn2CCCN1CCN(C(c2ccccc2)c2ccccc2)CC1 | -66 | – | –
52 | OC(CN1CCN(C(c2ccccc2)c2ccccc2)CC1)Cn1cnc2c(N3CCCCC3)ncnc21 (stereo not drawn) | 26 | – | –
53 | Cc1ccn(-c2ncnc3c2ncn3CC(O)CN2CCN(C(c3ccccc3)c3ccccc3)CC2)n1 (stereo not drawn) | – | 40 | –
54 | OC(CN1CCN(Cc2ccccc2)CC1)Cn1cnc2c(-n3cccc3)ncnc21 (stereo not drawn) | 182 | – | –
55 | OC(COc1cccc2[nH]ccc12)CN1CCN(C(c2ccccc2)c2ccccc2)CC1 (stereo not drawn) | -29 | – | –
